Measurements as given in ChEMBL document CHEMBL1123791, “3'-substituted 2',3'-dideoxynucleoside analogues as potential anti-HIV (HTLV-III/LAV) agents” (J Med Chem, 1987).

Test system: ATH-8 cell line
Assay: Required dose to reduce viability of normal uninfected ATH8 cells.
Type: functional
Conditions: Homo sapiens, read-out: ID50 (the source's name)

Row | Compound | IC50
1 | O=c1ccn([C@H]2C=C[C@@H](CO)O2)c(=O)[nH]1 | 107 µM
2 | Nc1ncnc2c1ncn2[C@H]1C[C@H](O)[C@@H](CO)O1 [DEOXYADENOSINE] | > 100 µM
3 | Cc1cn([C@H]2C=C[C@@H](CO)O2)c(=O)[nH]c1=O [STAVUDINE] | 110 µM
4 | Nc1ccn([C@H]2CC[C@@H](CO)O2)c(=O)n1 [ZALCITABINE] | 35 µM

Test system: MT4
Assay: Toxicity was determined by evaluation of cluster morphology and reclustering properties in mock infected MT-4 cells at 125 uM concentration; Range is 10-40
Type: cell-based
Conditions: human, mt4, 125 µM
Procedure, shortened: (§1)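 Mock-infected MT4 cells were seeded at 2.5×10^5 cells/mL with compound at 125–0.00032 µM and cultured 5 days at 37 °C. Cluster morphology was scored microscopically, then cells were dispersed by pipetting and reclustering read after 4 h. Scoring: ++ >90%, + 10–40%, − <10% toxicity.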

Row | Compound | Toxicity
5 | Nc1ncnc2c1ncn2[C@H]1C[C@H](O)[C@@H](CO)O1 [DEOXYADENOSINE] | 10%

Test system: MT4
Assay: Toxicity was determined by evaluation of cluster morphology and reclustering properties in mock infected MT-4 cells at 0.2 uM concentration
Type: cell-based
Conditions: human, mt4, 0.2 µM

Row | Compound | Toxicity
6 | Nc1ncnc2c1ncn2[C@H]1C[C@H](F)[C@@H](CO)O1 | < 10%
7 | CCc1cn(C2CCC(CO)O2)c(=O)[nH]c1=O (configuration not stated) | < 10%
8 | O=c1ccn([C@H]2C=C[C@@H](CO)O2)c(=O)[nH]1 | < 10%
9 | Cc1cn([C@H]2C[C@H](N=[N+]=[N-])[C@@H](CO)O2)c(=O)[nH]c1=O (stereo in doubt; 9k) [ZIDOVUDINE] | < 10%
10 | Nc1ncnc2c1ncn2[C@H]1C[C@H](O)[C@@H](CO)O1 [DEOXYADENOSINE] | < 10%
11 | Nc1ccn([C@H]2CC[C@@H](CO)O2)c(=O)n1 [ZALCITABINE] | < 10%

Test system: ATH-8 cell line
Assay: Protection of ATH8 cells against the cytopathic effect of HIV.
Type: functional
Conditions: Homo sapiens, read-out: ED50 (the source's name)

Row | Compound | EC50
12 | Cc1cn([C@H]2C=C[C@@H](CO)O2)c(=O)[nH]c1=O [STAVUDINE] | 4.1 µM
13 | Nc1ccn([C@H]2CC[C@@H](CO)O2)c(=O)n1 [ZALCITABINE] | 0.2 µM

Second part, the molecule after the results:

Row | EC50 | Compound
14 | > 100 µM | O=c1ccn([C@H]2C=C[C@@H](CO)O2)c(=O)[nH]1
15 | > 100 µM | Nc1ncnc2c1ncn2[C@H]1C[C@H](O)[C@@H](CO)O1 [DEOXYADENOSINE]

Test system: MT4
Assay: Toxicity was determined by evaluation of cluster morphology and reclustering properties in mock infected MT-4 cells at 0.2 uM concentration; Range is 10-40
Type: cell-based
Conditions: human, mt4, 0.2 µM
Procedure, shortened: as §1

Row | Compound | Toxicity
16 | Cc1cn([C@H]2C=C[C@@H](CO)O2)c(=O)[nH]c1=O [STAVUDINE] | 10%

Test system: MT4
Assay: Protection was determined by evaluation of cluster morphology and reclustering properties in […] MT-4 cells at 0.008 uM concentration; Range is 10-40
Type: functional, Homo sapiens
Conditions: not given
Procedure, shortened: (§2)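 MT4 cells infected with HIV (300 CCID50/well) were seeded at 2.5×10^5 cells/mL with compound at 125, 5, 0.2, 0.008 or 0.00032 µM and kept 5 days at 37 °C. Clusters were scored microscopically, dispersed by pipetting, and reclustering assessed after 4 h at 37 °C. Scoring: +++ >90% protection.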

Row | Compound | Protection
17 | Cc1cn([C@H]2C=C[C@@H](CO)O2)c(=O)[nH]c1=O [STAVUDINE] | 10%

Test system: MT4
Assay: Protection was determined by evaluation of cluster morphology and reclustering properties in […] MT-4 cells at 0.2 uM concentration
Type: functional, Homo sapiens
Conditions: not given

Row | Compound | Protection
18 | CCc1cn(C2CCC(CO)O2)c(=O)[nH]c1=O (configuration not stated) | <10%
19 | O=c1ccn([C@H]2C=C[C@@H](CO)O2)c(=O)[nH]1 | <10%
20 | Cc1cn([C@H]2C[C@H](N=[N+]=[N-])[C@@H](CO)O2)c(=O)[nH]c1=O (stereo in doubt; 9k) [ZIDOVUDINE] | <10%
21 | Nc1ncnc2c1ncn2[C@H]1C[C@H](O)[C@@H](CO)O1 [DEOXYADENOSINE] | <10%
22 | Cc1cn([C@H]2C=C[C@@H](CO)O2)c(=O)[nH]c1=O [STAVUDINE] | >90%

Test system: MT4
Assay: Toxicity was determined by evaluation of cluster morphology and reclustering properties in mock infected MT-4 cells at 0.008 uM concentration
Type: cell-based
Conditions: human, mt4, 0.008 µM
Procedure, shortened: as §1

Row | Compound | Toxicity
23 | CCc1cn(C2CCC(CO)O2)c(=O)[nH]c1=O (configuration not stated) | < 10%

Test system: MT4
Assay: Protection was determined by evaluation of cluster morphology and reclustering properties in […] MT-4 cells at 0.00032 uM concentration
Type: functional, Homo sapiens
Conditions: not given
Procedure, shortened: as §2

Row | Compound | Protection
24 | Cc1cn([C@H]2C=C[C@@H](CO)O2)c(=O)[nH]c1=O [STAVUDINE] | <10%

Test system: MT4
Assay: Toxicity was determined by evaluation of cluster morphology and reclustering properties in mock infected MT-4 cells at 125 uM concentration
Type: cell-based
Conditions: human, mt4, 125 µM

Row | Compound | Toxicity
25 | Nc1ncnc2c1ncn2[C@H]1C[C@H](F)[C@@H](CO)O1 | < 10%
26 | CCc1cn(C2CCC(CO)O2)c(=O)[nH]c1=O (configuration not stated) | < 10%
27 | O=c1ccn([C@H]2C=C[C@@H](CO)O2)c(=O)[nH]1 | > 90%
28 | Cc1cn([C@H]2C=C[C@@H](CO)O2)c(=O)[nH]c1=O [STAVUDINE] | > 90%
29 | Nc1ccn([C@H]2CC[C@@H](CO)O2)c(=O)n1 [ZALCITABINE] | > 90%

Same assay, conditions: human, mt4, 125 µM; 125 µM

Row | Compound | Toxicity
30 | Cc1cn([C@H]2C[C@H](N=[N+]=[N-])[C@@H](CO)O2)c(=O)[nH]c1=O (stereo in doubt; 9k) [ZIDOVUDINE] | < 10%

Test system: not listed separately
Assay: Therapeutic index (Ratio = ID50/ED50).
Conditions: not given

Row | Compound | selectivity ratio
31 | O=c1ccn([C@H]2C=C[C@@H](CO)O2)c(=O)[nH]1 | < 1.1
32 | Cc1cn([C@H]2C=C[C@@H](CO)O2)c(=O)[nH]c1=O [STAVUDINE] | 27
33 | Nc1ccn([C@H]2CC[C@@H](CO)O2)c(=O)n1 [ZALCITABINE] | 175

Test system: MT4
Assay: Protection was determined by evaluation of cluster morphology and reclustering properties in […] MT-4 cells at 0.2 uM concentration; Range is 40-60
Type: functional, Homo sapiens
Conditions: not given
Procedure, shortened: as §2

Row | Compound | Protection
34 | Nc1ccn([C@H]2CC[C@@H](CO)O2)c(=O)n1 [ZALCITABINE] | 40%

Test system: MT4
Assay: Protection was determined by evaluation of cluster morphology and reclustering properties in mock infected MT-4 cells at 125 uM concentration
Type: functional, Homo sapiens
Conditions: in the assay text read “HIV infected” for “mock infected”
Procedure, shortened: as §2

Row | Compound | Protection
35 | CCc1cn(C2CCC(CO)O2)c(=O)[nH]c1=O (configuration not stated) | <10%
36 | Cc1cn([C@H]2C[C@H](N=[N+]=[N-])[C@@H](CO)O2)c(=O)[nH]c1=O (stereo in doubt; 9k) [ZIDOVUDINE] | <10%
37 | Nc1ncnc2c1ncn2[C@H]1C[C@H](O)[C@@H](CO)O1 [DEOXYADENOSINE] | <10%

Test system: MT4
Assay: Protection was determined by evaluation of cluster morphology and reclustering properties in […] at 0.008 uM concentration.
Type: functional, Homo sapiens
Conditions: not given

Row | Compound | Protection
38 | CCc1cn(C2CCC(CO)O2)c(=O)[nH]c1=O (configuration not stated) | <10%
39 | O=c1ccn([C@H]2C=C[C@@H](CO)O2)c(=O)[nH]1 | <10%
40 | Nc1ccn([C@H]2CC[C@@H](CO)O2)c(=O)n1 [ZALCITABINE] | <10%

Test system: MT4
Assay: Toxicity was determined by evaluation of cluster morphology and reclustering properties in mock infected MT-4 cells at 5 uM concentration
Type: cell-based
Conditions: human, mt4, 5 µM
Procedure, shortened: as §1

Row | Compound | Toxicity
41 | Nc1ncnc2c1ncn2[C@H]1C[C@H](F)[C@@H](CO)O1 | < 10%
42 | CCc1cn(C2CCC(CO)O2)c(=O)[nH]c1=O (configuration not stated) | < 10%
43 | O=c1ccn([C@H]2C=C[C@@H](CO)O2)c(=O)[nH]1 | < 10%
44 | Nc1ncnc2c1ncn2[C@H]1C[C@H](O)[C@@H](CO)O1 [DEOXYADENOSINE] | < 10%
45 | Cc1cn([C@H]2C=C[C@@H](CO)O2)c(=O)[nH]c1=O [STAVUDINE] | > 90%
46 | Nc1ccn([C@H]2CC[C@@H](CO)O2)c(=O)n1 [ZALCITABINE] | < 10%

Same assay, conditions: human, mt4, 5 µM; 5 µM

Row | Compound | Toxicity
47 | Cc1cn([C@H]2C[C@H](N=[N+]=[N-])[C@@H](CO)O2)c(=O)[nH]c1=O (stereo in doubt; 9k) [ZIDOVUDINE] | < 10%

Test system: MT4
Assay: Protection was determined by evaluation of cluster morphology and reclustering properties in […] MT-4 cells at 5 uM concentration.
Type: functional, Homo sapiens
Conditions: not given
Procedure, shortened: as §2

Row | Compound | Protection
48 | CCc1cn(C2CCC(CO)O2)c(=O)[nH]c1=O (configuration not stated) | <10%
49 | O=c1ccn([C@H]2C=C[C@@H](CO)O2)c(=O)[nH]1 | <10%
50 | Cc1cn([C@H]2C[C@H](N=[N+]=[N-])[C@@H](CO)O2)c(=O)[nH]c1=O (stereo in doubt; 9k) [ZIDOVUDINE] | <10%
51 | Nc1ncnc2c1ncn2[C@H]1C[C@H](O)[C@@H](CO)O1 [DEOXYADENOSINE] | <10%
52 | Nc1ccn([C@H]2CC[C@@H](CO)O2)c(=O)n1 [ZALCITABINE] | >90%
